Source: ChEMBL document CHEMBL1158940, “Antihyperlipidemic effect of flavonoids from Prunus davidiana” (1991)

Tests used:
Assay type in all cases: functional
Design in all cases: scale not given: the % may be the effect or the level left
Conditions in all cases: route intraperitoneal
Rattus norvegicus [1] = experiment: Antihyperlipidemic effect in high fat diet-induced rat assessed as decrease in serum triglyceride level at 20 mg/kg, ip relative to control
Outline: (§1)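 Male JCL:Wistar rats (150 g) on commercial chow 1 week, then high-fat diet (10 g soybean oil per 100 g, casein, α-cornstarch) 6 days, pair-matched for blood triglyceride and body weight. Compound suspended in 5% EtOH/saline, ip once daily for 3 days; controls get vehicle. Sacrificed 4 h after last dose (2–3 PM); serum separated at 1000 g, 4°. Six rats per group; percent of control; Student's t-test.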

Rattus norvegicus [2] = experiment: Antihyperlipidemic effect in high fat diet-induced rat assessed as decrease in serum total cholesterol level at 20 mg/kg, ip relative to control; outline: as §1
Rattus norvegicus [3] = experiment: Antihyperlipidemic effect in high fat diet-induced rat assessed as decrease in serum total cholesterol level at 10 mg/kg, ip relative to control; outline: as §1
Rattus norvegicus [4] = experiment: Antihyperlipidemic effect in high fat diet-induced rat assessed as decrease in serum triglyceride level at 10 mg/kg, ip relative to control; outline: as §1

Row | Compound | Activity (Rattus norvegicus [1]) [%] | Activity (Rattus norvegicus [2]) [%] | Activity (Rattus norvegicus [3]) [%] | Activity (Rattus norvegicus [4]) [%]
1 | Oc1cc(O)c2c(c1)O[C@H](c1ccc(O)c(O)c1)[C@@H](O)C2 [CIANIDANOL] | 73 | 99 | 95 | 75
2 | O=C1C[C@@H](c2ccc(O)cc2)Oc2cc(O[C@@H]3O[C@H](CO)[C@@H](O)[C@H](O)[C@H]3O)cc(O)c21 [PRUNIN] | 107 | 91 | 102 | 90
3 | COc1ccc([C@@H]2CC(=O)c3c(O[C@@H]4O[C@H](CO)[C@@H](O)[C@H](O)[C@H]4O)cc(O)cc3O2)cc1O | 90 | 101 | 88 | 100
